In ChEMBL document CHEMBL1126879, “A new series of imidazolones: highly specific and potent nonpeptide AT1 angiotensin II receptor antagonists” (J Med Chem, 1993):

Tests used:
Oryctolagus cuniculus = species: Oryctolagus cuniculus; test: Antagonistic activity through inhibition of A II induced contractions on rabbit aortic strips; format: functional; details: Aorta
[1] = target: T1, Type-1 angiotensin II receptor B (Rattus norvegicus, UniProt P29089); test: Binding affinity for Angiotensin II receptor, type 1 measured by ability to displace [125I]- A II from its specific binding site in rat liver membrane; format: cell membranes
T1 sequence (P29089 whole entry): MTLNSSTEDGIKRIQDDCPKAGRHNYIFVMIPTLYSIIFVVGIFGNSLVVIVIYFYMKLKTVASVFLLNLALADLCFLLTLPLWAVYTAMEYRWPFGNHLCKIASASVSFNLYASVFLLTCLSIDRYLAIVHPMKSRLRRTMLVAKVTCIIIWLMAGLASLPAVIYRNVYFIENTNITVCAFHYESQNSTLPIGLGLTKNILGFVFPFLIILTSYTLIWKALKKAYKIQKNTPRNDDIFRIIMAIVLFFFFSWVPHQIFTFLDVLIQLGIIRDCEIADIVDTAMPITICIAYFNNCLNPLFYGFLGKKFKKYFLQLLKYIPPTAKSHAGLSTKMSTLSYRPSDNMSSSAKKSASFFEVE
Method in brief: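 Purified plasma membranes from male Sprague-Dawley rat liver, isolated on a sucrose gradient, 20–30 μg protein per assay. Filtered, then gamma counted. Nonspecific binding with 1 μM unlabeled AII. Triplicates; IC50 and Hill coefficient from Hill plots.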

IC50 (Oryctolagus cuniculus) [nM]	IC50 [1] [nM]	Structure (SMILES)
420	110	CCCCC1=NC2(CCN(Cc3ccccc3)CC2)C(=O)N1Cc1ccc(-c2ccccc2C(=O)O)cc1
42	38	CCCCC1=NC2(CCC2)C(=O)N1Cc1ccc(-c2ccccc2C(=O)O)cc1
240	60	CCCCC1=NC2(Cc3ccccc3C2)C(=O)N1Cc1ccc(-c2ccccc2C(=O)O)cc1
	800	CCCCC1=NC2(CCN(C(=O)C(N)CC(=O)O)CC2)C(=O)N1Cc1ccc(-c2ccccc2C(=O)O)cc1 (stereo not given)
3900	2500	O=C(O)c1ccccc1-c1ccc(CN2C(=O)C3(CCCC3)N=C2Cc2ccccc2)cc1
130	18	CCCCC1=NC2(CCN(C(C)=O)CC2)C(=O)N1Cc1ccc(-c2ccccc2C(=O)O)cc1
350	350	CCCCC1=NC2(CCCCCCCCCC2)C(=O)N1Cc1ccc(-c2ccccc2C(=O)O)cc1
23	62	CCCCC1=NC2(C(=O)N1Cc1ccc(-c3ccccc3C(=O)O)cc1)C1CC3CC(C1)CC2C3 (stereo not given)
5400	3000	CCCCC1=NC(c2ccccc2)(c2ccccc2)C(=O)N1Cc1ccc(-c2ccccc2C(=O)O)cc1
200	47	CCCCC1=NC2(CCOCC2)C(=O)N1Cc1ccc(-c2ccccc2C(=O)O)cc1
> 10000	1800	CCCCC1=NC2(CCCC2)C(=O)N1Cc1ccc(-c2ccccc2C(=O)OC)cc1
52	80	CCCCC1=NC2(CCCC2)C(=S)N1Cc1ccc(-c2ccccc2C(=O)O)cc1
> 10000	440	CCCCC1=NC2(CCCC2)C(=O)N1Cc1ccc(-c2ccccc2C#N)cc1
4	1.3	CCCCC1=NC2(CCCC2)C(=O)N1Cc1ccc(-c2ccccc2-c2nnn[nH]2)cc1 [IRBESARTAN]
25		CCCCc1nc(Cl)c(CO)n1Cc1ccc(-c2ccccc2-c2nnn[nH]2)cc1 [LOSARTAN]
2.3	2.4	CNCC(=O)N[C@@H](CCCNC(=N)N)C(=O)N[C@H](C(=O)N[C@@H](Cc1ccc(O)cc1)C(=O)N[C@H](C(=O)N[C@@H](Cc1cnc[nH]1)C(=O)N1CCC[C@H]1C(=O)N[C@@H](C)C(=O)O)C(C)C)C(C)C [SARALASIN]
